STAT3 inh: inhibitors of IL-6 induced STAT3 signaling. U3A cells, IL-6 STAT3-luciferase reporter, luminescence; host cell line lacks STAT1. AID 862. inhibition, % at 5.5 µM. hit rate 0.89% among 190,000;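 active means inhibition above the mean inhibition across all screened compounds plus 3 SD, cut at about 44% in these data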
HSP90 refold inh: HSP90 refolding inhibition in rabbit reticulocyte lysate; inhibition, % at 5.6 µM; AID 1789; hit rate 0.91% among 290,000; luciferase refolding luminescence, 3 h;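 active means inhibition above the screen-wide mean plus 3 SD, computed separately per campaign, cut at about 16% in these data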;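 further: inhibitors lower the luminescence because luciferase stays unfolded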
FLuc stim CS: affects firefly luciferase, flagging false hits in luciferase stimulation screens | AID 1027 | P08659 | activation factor at 10 µM | ATPlite luciferase biochemical, luminescence, 10 min; 0 = ATP-free wells, 1 = DMSO control | 200,000 tested, under 10 active;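 active means luciferase activation factor, scaled between plate controls, of at least 2 with compound at 10 µM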
Target sequence (P08659 whole entry, looked up): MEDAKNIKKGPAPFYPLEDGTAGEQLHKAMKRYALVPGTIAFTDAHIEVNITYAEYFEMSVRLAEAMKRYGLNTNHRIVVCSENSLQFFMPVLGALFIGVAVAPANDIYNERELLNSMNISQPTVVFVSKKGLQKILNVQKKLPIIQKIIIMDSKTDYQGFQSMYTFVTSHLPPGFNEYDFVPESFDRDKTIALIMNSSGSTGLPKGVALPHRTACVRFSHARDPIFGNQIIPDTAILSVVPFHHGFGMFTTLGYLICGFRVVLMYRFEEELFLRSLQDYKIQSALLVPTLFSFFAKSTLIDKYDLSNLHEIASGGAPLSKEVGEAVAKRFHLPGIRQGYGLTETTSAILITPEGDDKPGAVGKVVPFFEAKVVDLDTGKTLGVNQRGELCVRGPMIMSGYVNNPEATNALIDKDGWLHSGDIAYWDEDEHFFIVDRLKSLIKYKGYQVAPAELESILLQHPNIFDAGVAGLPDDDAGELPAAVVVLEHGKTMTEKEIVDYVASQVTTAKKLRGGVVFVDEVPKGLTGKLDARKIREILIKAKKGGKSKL
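System: Luciferase/luciferin detection reagent, cell-free biochemical luciferase assay | Medium: PBS buffer for ATP | Dosing: Test compounds dosed from 2 mM stocks in 100% DMSO | Timing: 10 min at ambient temperature | Signal: Luminescence measurement of luciferase light output | Evaluation: Luciferase activation, seen as luminescence increase over controls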
FLuc inh counter: counter-screen for luciferase assay inhibitors: firefly luciferase inhibition; P08659; inhibition, % at 10 µM; ATPLite firefly luciferase biochemical luminescence, 10 min; hit rate 1.5% among 200,000; AID 1006;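 active means inhibition above about 50% when tested at 10 µM, limit read from the data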
PPC-1+TRAIL kill: compounds killing PPC-1 cancer cells with TRAIL present (potentiator screen, no TRAIL-free arm) | PPC-1 cells + TRAIL, ATPLite viability luminescence | cell killing (% activity), % at 4 µM or 5 µM | hit rate 0.41% among 220,000 | AID 1443;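 active means cell killing above 50% in the first pass at 4 µM, then a duplicate retest at 5 µM averaging 50% or more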
C8 TRAIL sens: caspase-8 TRAIL sensitization. hit rate 1% among 360,000. NB7+C8 cells + TRAIL, ATPlite viability luminescence. AID 624354. inhibition (viability loss, TRAIL sensitization), % at 10 µM;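 active means compounds causing at least 50% loss of cell viability in the single-dose screen, relative to plate controls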
A number is an active result; n = inactive; x = no result given. Most compounds without a hit are left out; they make up all but 2.2% or so of the library.

SMILES	STAT3 inh	HSP90 refold inh	FLuc stim CS	FLuc inh counter	PPC-1+TRAIL kill	C8 TRAIL sens
COc1cc(NCCCCC(C)N)c2nccc(C)c2c1 (configuration not stated)	x	x	x	x	x	54
O=C(Nc1cccc(-n2cnnn2)c1)c1ccoc1COc1ccc(Cl)cc1	x	n	x	x	x	n
CCOc1ccccc1NC(=O)c1nc(S(=O)(=O)Cc2cccc(C)c2)ncc1Cl	x	n	x	x	x	93
COC(=O)c1sc(NC(=O)c2cc(-c3ccccc3)nc3ccccc23)c(C#N)c1C	48.7	n	n	n	n	52.2
O=C(O)c1ccccc1-c1cn2cc(Cl)ccc2n1	n	n	n	61.5	n	n
CCNC(=S)NNC(=O)c1cc(-c2cccc(OCC)c2)nc2ccccc12	n	n	n	58.2	n	n
COc1ccc(NC(=S)NC(NC(=O)/C=C/c2ccccc2)C(Cl)(Cl)Cl)cc1 (configuration not stated)	n	n	n	n	n	n
C=CCNc1ncnc2c1cnn2-c1ccc(OC)cc1	n	n	n	59	n	n
Cc1ccc(/C(O)=C2/C(=O)C(=O)N(Cc3cccnc3)C2c2ccccn2)cc1 (configuration not stated)	n	n	n	n	n	n
C=CCn1c(C)cc(C(=O)CN2C(=O)c3ccccc3S2(=O)=O)c1C	x	x	x	x	x	83
CN(C)/C=C/C(=O)c1ccc(Cl)cc1	n	n	n	n	n	n
Cc1ccc2ccccc2c1C(O)c1ncc(-c2ccc(Cl)cc2)[nH]1 (configuration not stated)	x	x	x	x	x	n
Cc1cccc(C)c1NC(=O)C(=O)NCC1CCCN1S(=O)(=O)c1cccs1 (configuration not stated)	x	x	x	x	x	n
O=Cc1s/c(=N\S(=O)(=O)c2ccccc2)n(CCCCl)c1Cl	n	n	n	n	n	60.6
Cc1ccc2c(C)c(C(=O)N(C)Cc3nccn3C)oc2c1C	x	n	x	x	x	n
COc1cccc(-c2cc(C(=O)Nn3cnnc3)c3ccccc3n2)c1	n	n	n	82.5	n	52.4
O=C1C(Cl)=C(NC(=O)c2ccccc2)C(=O)C(Cl)=C1NC(=O)c1ccccc1	x	71	x	x	x	n
Oc1c(Br)cc(C=Nc2ccc3nc(-c4ccccc4)[nH]c3c2)c(O)c1Br	n	n	n	55.9	n	x
Cc1cccc(NC(=O)N2CCC(NC(=O)C3CCCCC3)CC2)c1	x	n	x	x	x	n
C/C(=N\Nc1nncc2ccccc12)c1ccc(C(C)(C)C)cc1	x	n	x	x	x	n
O=C1OC(/C(=C\Nc2ccc(F)cc2F)[N+](=O)[O-])c2ccccc21 (configuration not stated)	n	n	n	n	n	n
Cc1ccc(S(=O)(=O)N2CCN(C(=O)CSc3ncn[nH]3)CC2)c(C)c1	x	x	x	x	x	n
COc1ccccc1C(=O)Nc1ccc(N2CCCCC2)cc1	n	n	n	71	n	58
FC(F)(F)C1=Nc2cccc3cccc(c23)N1	x	x	x	x	x	51
COc1ccc(/C=N/Nc2nncc3ccccc23)c(OC)c1	n	n	n	n	n	n
SMILES	STAT3 inh	HSP90 refold inh	FLuc stim CS	FLuc inh counter	PPC-1+TRAIL kill	C8 TRAIL sens
COc1ccc(OC)c(/C=N/NC(=O)c2[nH]ncc2Br)c1	x	n	x	x	n	n
COc1cccc2sc3ccc(C#CC4(O)CCCCC4)cc3c(=O)c12	x	n	x	x	x	54.4
Clc1nnc(Cl)c2c1ncn2Cc1ccccc1	x	n	x	x	x	n
NNc1nc(-c2ccccc2)nc2sc3c(c12)CCCC3	n	n	n	84	n	64
C/C(Cn1nnc([N+](=O)[O-])n1)=N\NC(=O)c1ccc(O)cc1O	n	n	n	n	n	n
c1csc(-c2cn3ccc4ccccc4c3n2)c1	n	n	n	53.1	n	n
O=C1/C(=C/c2ccccc2)CCCc2ccccc21	n	n	n	n	n	n
CCOC(=O)c1cc([N+](=O)[O-])cc([N+](=O)[O-])c1Sc1ncnc2nc[nH]c12	x	x	x	x	x	67
N#Cc1cc2cc3c(cc2nc1SCC(=O)N1CCCC1)OCCO3	x	n	x	x	x	n
Cc1ccc(NC(=O)NC2CCCCCCC2)cc1	x	n	x	x	x	n
O=C1c2ccccc2C(=O)N1CCCCN(C(=O)c1ccco1)c1ccc(Cl)cc1	n	n	n	n	n	n
CCn1c(/C=N/Nc2ccc(C(=O)O)cc2)nc2ccccc21	n	n	n	n	n	n
Nc1ccc(-c2nc3ncccc3o2)cc1	x	n	x	x	x	n
Cc1cc(C)n(-c2ccc(C(=O)N3CCN(S(=O)(=O)c4ccc(OC(F)(F)F)cc4)CC3)cc2)n1	x	x	x	x	x	n
CCN(CC)S(=O)(=O)c1ccc(Cl)c(C(=O)Nc2cc(C)nn2-c2ccccc2)c1	n	n	n	n	51	n
O=c1cc(-c2ccccc2)nc2cc(-c3ccc(F)cc3)[nH]n12	x	x	x	x	x	56
CCC[C@H](CN[C@@H](CNC)[C@H](C)CC)NCCc1cc(C(F)(F)F)cc(C(F)(F)F)c1	x	n	x	x	x	88
CN1CCN(c2ccc(-c3ccnn3C(=O)Nc3cccc(C(F)(F)F)c3)cc2)CC1	n	n	n	n	n	n
COc1ccc(-c2nc3ccc([N+](=O)[O-])cc3[nH]2)cc1	n	n	n	n	n	n
CC(C)CC(C(=O)Nc1ccccc1)N1C(=O)C2C3C=CC(C3)C2C1=O (configuration not stated)	n	n	n	n	n	n
CCC(=O)OCOc1ccc(/C=C2/CCC(CN(C)C)C2=O)cc1 (configuration not stated)	x	x	x	x	x	72
OCCCNc1ncnc2c1cnn2-c1ccc(Cl)cc1	x	16	x	x	x	n
CCC(CO)NCc1ccc(OCC(=O)Nc2cccc(C(F)(F)F)c2)c(OC)c1 (configuration not stated)	n	n	n	n	52	n
COc1ccc2nc(C)cc(N/N=C/c3ccc(F)cc3)c2c1	x	n	x	x	x	93
COc1ccc2c(c1)O/C(=C\c1sccc1C)C2=O	n	n	n	86	n	n
O=C(Nc1ccc(N2CCOCC2)c(Cl)c1)c1ccco1	n	n	n	59.1	n	n
O=C(Cc1ccccc1[N+](=O)[O-])NCCCc1ccccc1	x	n	x	x	x	n
CCC(C)Nc1c2c(nc3c(-c4ccccc4)c(C)nn13)CCC2 (configuration not stated)	n	n	n	n	n	n
CC1CCCC(NC(=O)COC(=O)CCC(=O)c2ccc(F)cc2)C1C (configuration not stated)	x	x	x	x	x	n
CC(C)NC(=O)CN1C(=O)c2ccccc2S1(=O)=O	n	n	n	n	n	n

High-throughput results (PubChem BioAssay)
